Experimental data taken from ChEMBL document CHEMBL3797043 (Bioorg Med Chem Lett, 2016).
The source made the active and inactive calls. The rule behind the calls is not given here.

Tests used:
[1] = target: T1, Liver carboxylesterase (Sus scrofa, UniProt Q29550); experiment: Inhibition of porcine liver esterase using 4-nitrophenyl butyrate substrate assessed as reduction in p-nitrophenol release measured over 5 mins
T1 sequence (Q29550 whole entry): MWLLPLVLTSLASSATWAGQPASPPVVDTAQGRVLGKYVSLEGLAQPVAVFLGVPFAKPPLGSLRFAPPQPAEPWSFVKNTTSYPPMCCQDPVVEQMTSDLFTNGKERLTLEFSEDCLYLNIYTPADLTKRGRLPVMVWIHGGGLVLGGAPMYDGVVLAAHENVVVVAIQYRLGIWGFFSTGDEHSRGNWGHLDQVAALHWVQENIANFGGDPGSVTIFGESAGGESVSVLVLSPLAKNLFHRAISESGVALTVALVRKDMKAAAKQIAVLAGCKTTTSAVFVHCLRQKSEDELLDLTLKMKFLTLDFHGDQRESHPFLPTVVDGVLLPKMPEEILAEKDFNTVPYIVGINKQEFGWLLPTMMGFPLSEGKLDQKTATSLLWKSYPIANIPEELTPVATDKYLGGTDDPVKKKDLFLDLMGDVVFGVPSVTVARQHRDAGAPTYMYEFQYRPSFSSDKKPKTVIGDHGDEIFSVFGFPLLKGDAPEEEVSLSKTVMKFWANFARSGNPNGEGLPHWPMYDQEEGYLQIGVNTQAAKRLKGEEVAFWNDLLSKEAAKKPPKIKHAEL
Procedure, shortened: (§1)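 Commercial porcine enzymes (liver esterase, pancreatic elastase) assayed in microplates. The mix held enzyme, 100 uM chromogenic substrate, 0.125 M TrisCl and 0.2 mM EDTA at pH 8.0. Each reaction was started by adding substrate. Release of p-nitrophenol (esterase) or p-nitroaniline (elastase) was followed at 400 nm, with control rates linear over at least 5 min.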

[2] = target: Pancreatic elastase (Sus scrofa) (UniProt P08419+P00772); experiment: Inhibition of porcine pancreatic elastase at 10 uM using N-Succinyl-ala-ala-ala-p-nitroanilide substrate assessed as reduction in p-nitroaniline release measured over 5 mins; format: protein assay; procedure, shortened: as §1
[3] = system: Mus musculus; experiment: Analgesic effect in ICR mouse assessed as tail flick latencies at 20 to 40 mg/kg, ip measured 10 to 60 mins post dose by tail flick test; format: functional, organism-based
Procedure, shortened: (§2)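 Male ICR mice (18–22 g), blinded observers. Compounds in DMSO stock, diluted in Ringer's solution (final DMSO <10%), given ip in 0.1 mL. Distal 2–3 cm of tail immersed in 52°C ± .5 water; withdrawal latency (s) recorded before dosing and at 10, 20, 30, 45, 60 min after. ≥6 mice per compound per dose; mean ± SEM; two-way ANOVA with Bonferroni test.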

[4] = system: Mus musculus; experiment: Analgesic effect in ICR mouse assessed as tail flick latencies at 50 mg/kg, ip measured 10 to 60 mins post dose by tail flick test; format: functional, organism-based; procedure, shortened: as §2
[5] = system: Mus musculus; experiment: Analgesic effect in ICR mouse assessed as tail flick latencies at 20 to 100 mg/kg, ip measured 10 to 60 mins post dose by tail flick test; format: functional, organism-based; procedure, shortened: as §2
[6] = target: T2, Fatty-acid amide hydrolase 1 (Homo sapiens, UniProt O00519); experiment: Inhibition of MBP-fused human recombinant FAAH with truncated N-terminal transmembrane domain expressed in Escherichia coli T7 using D-AMC substrate measured over 40 mins by fluorescence based assay
T2 sequence (O00519 whole entry): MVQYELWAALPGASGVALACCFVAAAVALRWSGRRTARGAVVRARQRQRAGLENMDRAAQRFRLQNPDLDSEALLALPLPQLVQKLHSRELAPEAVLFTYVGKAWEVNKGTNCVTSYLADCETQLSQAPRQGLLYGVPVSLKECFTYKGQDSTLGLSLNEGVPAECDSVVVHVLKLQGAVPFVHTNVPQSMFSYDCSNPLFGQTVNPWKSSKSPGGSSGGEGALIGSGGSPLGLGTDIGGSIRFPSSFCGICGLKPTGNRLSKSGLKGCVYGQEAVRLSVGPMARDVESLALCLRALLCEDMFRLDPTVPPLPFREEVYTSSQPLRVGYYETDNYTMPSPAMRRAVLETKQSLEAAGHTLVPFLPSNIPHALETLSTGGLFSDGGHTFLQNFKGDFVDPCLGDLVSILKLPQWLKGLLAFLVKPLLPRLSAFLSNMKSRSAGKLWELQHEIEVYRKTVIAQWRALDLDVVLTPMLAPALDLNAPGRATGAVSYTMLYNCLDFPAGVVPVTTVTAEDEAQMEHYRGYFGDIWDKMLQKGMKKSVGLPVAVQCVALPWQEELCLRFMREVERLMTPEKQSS

[7] = target: T3, Fatty-acid amide hydrolase 1 (Homo sapiens) (UniProt O00519); experiment: Time dependent inhibition of MBP-fused human recombinant FAAH with truncated N-terminal transmembrane domain expressed in Escherichia coli T7 using D-AMC substrate measured over 40 mins by fluorescence based assay; settings: TDE = time-dependent effect
T3 sequence (whole entry): T2 sequence (O00519 whole entry)
Procedure, shortened: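 MBP–FAAH (residues 34–579, E. coli) at 3 μg protein per well, 8 pM active enzyme, with 5 μM D-AMC in Tris-Cl/EDTA/0.1% BSA pH 8.0 at 37 °C; DMSO ≤1%. Reactions started with enzyme; fluorescence read at ex 351/em 430 nm over 40 min. […] Ki from IC50 = Ki(1+[S]/Km)+[Et]/2.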

[8] = target: T3, Fatty-acid amide hydrolase 1 (Homo sapiens); experiment: Inhibition of MBP-fused human recombinant FAAH with truncated N-terminal transmembrane domain expressed in Escherichia coli T7 assessed as enzyme inactivation rate constant using D-AMC substrate incubated for 2 hrs by fluorescence based assay
Procedure, shortened: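 Human FAAH residues 34–579 as an MBP fusion, expressed in E. coli T7 Express with IPTG induction, then purified by amylose affinity and S100 chromatography. Substrate D-AMC at 5 μM final in 125 mM Tris-Cl, 1 mM EDTA, 0.1% BSA, pH 8.0, 37 °C; ex 351/em 430 nm. Apparent first-order k_i' measured at several inhibitor levels and fitted for k_inact and K_i (D-AMC Km 0.52 μM).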

SMILES	IC50 [1]	inhibition [2]	Activity [4]	further results
O=C(Nc1ccccc1)N1CCC(c2nc(C3=NOC(c4ccccc4)C3)cs2)CC1 (stereo not given)	5600 nM	inactive		
O=C(Oc1ccccc1)N1CCC(c2nc(C3=NOC(c4ccccc4)C3)cs2)CC1 (stereo not given)	2400 nM	inactive	Active	Activity [3]: inactive
N#Cc1ccc(OC(=O)N2CCC(c3nc(C4=NOC(c5ccccc5)C4)cs3)CC2)cc1 (stereo not given)			Active	Activity [5]: Dose-dependent effect
O=C(Oc1ccc(Cl)cc1)N1CCC(c2nc(C3=NOC(c4ccccc4)C3)cs2)CC1 (stereo not given)	470 nM	inactive		
O=C(Nc1nccs1)N1CCC(c2nc(C3=NOC(c4ccccc4)C3)cs2)CC1 (stereo not given)	> 10000 nM	inactive		
O=C(Oc1ccccc1)N1CCC(c2nc(C3=NOC4(CCCc5ccccc54)C3)cs2)CC1 (stereo not given)				Ki [6]: 2.73 nM; inhibition [7]: tde
O=C(Oc1cccnc1)N1CCC(c2nc(C3=NOC(c4ccccc4)C3)cs2)CC1 (stereo not given)			inactive	
COc1ccc(OC(=O)N2CCC(c3nc(C4=NOC(c5ccccc5)C4)cs3)CC2)cc1 (stereo not given)			inactive	
O=C(Nc1cccnc1)N1CCC(Cc2cccc(Oc3ccc(C(F)(F)F)cn3)c2)CC1				K [8]: 0.0033 s⁻¹
O=C(Nc1cccnn1)N1CCC(c2nc(C3=NOC(c4ccccc4)C3)cs2)CC1 (stereo not given)			Active	Activity [3]: inactive
O=C(Nc1cnccn1)N1CCC(c2nc(C3=NOC(c4ccccc4)C3)cs2)CC1 (stereo not given)			Active	Activity [3]: inactive
O=C(Oc1ccccc1Cl)N1CCC(c2nc(C3=NOC(c4ccccc4)C3)cs2)CC1 (stereo not given)	870 nM	inactive		
Cc1ccccc1OC(=O)N1CCC(c2nc(C3=NOC(c4ccccc4)C3)cs2)CC1 (stereo not given)	840 nM	inactive		
